This is an account of results in ChEMBL document CHEMBL3352088, “Novel derivatives of usnic acid effectively inhibiting reproduction of influenza A virus” (Bioorg Med Chem, 2014).

Data set [1] in a line: Cytotoxicity against MDCK cells assessed reduction in cell viability after 48 hrs by MTT assay. Particulars: dog, read-out: CTD50. The class given is cell-based, Canis lupus familiaris. The gist of the method: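 MDCK monolayers were grown in MEM with 5% fetal calf serum and washed with serum-free MEM. Compounds (5 mg/ml DMSO stock) were applied as twofold dilutions, 1000–4 microgram/ml in MEM, for 48 h at 37°C. After PBS washes, MTT (0,5 mg/ml) was added for 60 min at 37°C, 5% CO2. Formazan was dissolved in DMSO and read at 535 nm. CTD50 is the concentration cutting viability 50%.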
(Formazan colour is commonly taken as a measure of viable cells.)

Data set [2] is described as follows: Selectivity index, ratio of CTD50 for MDCK cells to ED50 for Influenza A virus (A/California/07/09(H1N1)) pdm09. The class given is toxicity, cell-based. Particulars: dog, read-out: Selectivity Index.

Take `COc1c(C)c(O)c(C(=O)/C=C/c2ccc(Cl)cc2)c2c1[C@@]1(C)C(=Cc3c(c(C)nn3-c3ccccc3)[C@@H]1O)O2`: the CC50 at 48 h in data set [1] is 116 µM. Besides, the selectivity ratio in data set [2] was found to be 1.5.
For `CC(=O)[C@@]12O[C@@]13OC1=Cc4c(c(C)nn4-c4ccccc4)C(=O)[C@]1(C)[C@@]3(O)C(O)=C(C)C2=O`, in that order: 67 µM and 5.
For `CC(=O)c1c(O)c(C)c(O)c2c1OC1=CC(=O)/C(=C(/C)NCCC(=O)O)C(=O)[C@]12C`, the CC50 at 48 h in data set [1] was 145 µM. Further, the selectivity ratio in data set [2] was 10.
For `CC(=O)C1=C(O)C=C2Oc3c4c(c(C)c(O)c3[C@@]2(C)C1=O)OCC4=O`, in that order: 117 µM and 1.8.
The corresponding values for `CC(=O)C1=C(O)C=C2Oc3c(C(C)=O)c(OC(F)(Cl)C(F)F)c(C)c(O)c3[C@@]2(C)C1=O` (stereo not given in full) are 100 µM and 14.
